This note sets out measurements from ChEMBL document CHEMBL3045289, “Molecular docking and three-dimensional quantitative structure-activity relationship studies on the binding modes of herbicidal 1-(substituted phenoxyacetoxy)alkylphosphonates to the E1 component of pyruvate dehydrogenase” (J Agric Food Chem, 2007).

The subject of the assay is Cucumis sativus. Description: Herbicidal activity against Cucumis sativus (cucumber) seeds assessed as inhibition of cucumber root at 28 degC for 3 days with 10 hr of lighting and 14 h in the dark. Format: functional, organism-based. The gist of the method: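 Compound dissolved in acetone with a drop of Tween 80, then diluted with water to the required concentrations. Five mL was applied to filter paper in Petri dishes, with 10 cucumber seeds pre-soaked in water for 6 h. Taproot length was read at 72 h as percent inhibition versus control. Three replicates at each of five or six concentrations; IC50 by log-probit regression.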

For `COP(=O)(OC)C(C)OC(=O)COc1ccc(Cl)cc1` (stereo not drawn), the IC50 is 427 nM.

For the molecule `COP(=O)(OC)C(C)OC(=O)COc1ccc(Cl)cc1C` (stereo not drawn), the concentration for half-maximal inhibition (IC50) is 437 nM.

For the molecule `COP(=O)(OC)C(C)OC(=O)COc1ccc(Cl)c(C)c1` (stereo not drawn), the 50% inhibitory concentration (IC50) was 2950 nM.

Consider `COP(=O)(OC)C(C)OC(=O)COc1cc(C)ccc1Cl` (stereo not drawn), for which the 50% inhibitory concentration (IC50) was 49000 nM.

On to `COP(=O)(OC)C(C)OC(=O)COc1cccc(Cl)c1Cl` (stereo not drawn), for which the IC50 is 209000 nM.

In the case of `COP(=O)(OC)C(C)OC(=O)COc1cccc(F)c1` (stereo not drawn), the 50% inhibitory concentration (IC50) is 112000 nM.

For the molecule `COP(=O)(OC)C(C)OC(=O)COc1ccc(F)cc1` (stereo not drawn), the IC50 was 1510 nM.

Consider `COP(=O)(OC)C(OC(=O)COc1cccc(F)c1)C(Cl)(Cl)Cl` (stereo not drawn), for which the IC50 is 83200 nM.

Consider `COP(=O)(OC)C(OC(=O)COc1ccc(F)cc1)C(Cl)(Cl)Cl` (stereo not drawn), for which the IC50 is 1170 nM.

`COP(=O)(OC)C(OC(=O)COc1ccc(Cl)cc1)C(Cl)(Cl)Cl` (stereo not drawn): the IC50 is 724 nM.

For the molecule `COP(=O)(OC)C(OC(=O)COc1c(Cl)cccc1Cl)C(Cl)(Cl)Cl` (stereo not drawn), the IC50 is 115000 nM.

For `COP(=O)(OC)C(OC(=O)COc1cccc(Cl)c1Cl)C(Cl)(Cl)Cl` (stereo not drawn), the IC50 is 70800 nM.

As to `COP(=O)(OC)C(OC(=O)COc1ccc(Cl)cc1C)C(Cl)(Cl)Cl` (stereo not drawn), the concentration for half-maximal inhibition (IC50) was 398 nM.

On to `COP(=O)(OC)C(OC(=O)COc1ccc(Cl)c(C)c1)C(Cl)(Cl)Cl` (stereo not drawn), for which the IC50 is 3470 nM.

With `COP(=O)(OC)C(OC(=O)COc1cc(C)ccc1Cl)C(Cl)(Cl)Cl` (stereo not drawn), the IC50 is 75900 nM.

Turning to `COP(=O)(OC)C(OC(=O)COc1cccc(C(F)(F)F)c1)c1cccc(Cl)c1` (stereo not drawn), the concentration for half-maximal inhibition (IC50) is 14500 nM.

Regarding `COP(=O)(OC)C(OC(=O)COc1cccc(C(F)(F)F)c1)c1ccc(Cl)c(Cl)c1` (stereo not drawn), the half-maximal inhibitory concentration (IC50) was 8320 nM.

On to `COP(=O)(OC)C(OC(=O)COc1cccc(C(F)(F)F)c1)c1ccc(C)cc1` (stereo not drawn), for which the IC50 is 7410 nM.

Consider `COP(=O)(O)C(OC(=O)COc1ccc(Cl)cc1Cl)c1ccco1` (stereo not drawn), for which the IC50 is 447 nM.

As for `COP(=O)(O)C(OC(=O)COc1ccc(Cl)cc1Cl)c1ccccn1` (stereo not drawn), the half-maximal inhibitory concentration (IC50) was 575 nM.

For the molecule `COP(=O)(O)C(OC(=O)COc1ccc(Cl)cc1Cl)c1ccccc1` (stereo not drawn), the half-inhibitory concentration (IC50) was 955 nM.

As for `COP(=O)(O)C(OC(=O)COc1ccc(Cl)cc1Cl)c1ccccc1Cl` (stereo not drawn), the half-maximal inhibitory concentration (IC50) is 912 nM.

With `COP(=O)(O)C(OC(=O)COc1ccc(Cl)cc1Cl)c1ccc(Cl)cc1` (stereo not drawn), the IC50 is 1320 nM.

As to `COP(=O)(O)C(OC(=O)COc1ccc(Cl)cc1Cl)c1ccc(Cl)cc1Cl` (stereo not drawn), the IC50 was 1020 nM.

Turning to `COP(=O)(O)C(OC(=O)COc1ccc(Cl)cc1Cl)c1ccc(Cl)c(Cl)c1` (stereo not drawn), the half-maximal inhibitory concentration (IC50) was 891 nM.

For the molecule `COc1ccc(C(OC(=O)COc2ccc(Cl)cc2Cl)P(=O)(O)OC)cc1` (stereo not drawn), the concentration for half-maximal inhibition (IC50) was 955 nM.

Take `COP(=O)(O)C(OC(=O)COc1ccc(Cl)cc1Cl)c1ccc(F)cc1` (stereo not drawn): the half-inhibitory concentration (IC50) was 776 nM.

For `COP(=O)(O)C(OC(=O)COc1ccc(Cl)cc1Cl)c1cccc([N+](=O)[O-])c1` (stereo not drawn), the IC50 is 1230 nM.

As for `COP(=O)(O)C(OC(=O)COc1ccc(Cl)cc1Cl)c1ccc(C)cc1` (stereo not drawn), the concentration for half-maximal inhibition (IC50) is 1350 nM.

On to `COP(=O)(OC)C(C)OC(=O)COc1c(Cl)cccc1Cl` (stereo not drawn), for which the concentration for half-maximal inhibition (IC50) is 100000 nM.

Turning to `COP(=O)(OC)C(OC(=O)COc1cccc(F)c1)c1cccs1` (stereo not drawn), the IC50 is 126000 nM.

Take `COP(=O)(OC)C(OC(=O)COc1ccc(F)cc1)c1cccs1` (stereo not drawn): the IC50 was 2630 nM.

With `COP(=O)(OC)C(OC(=O)COc1ccc(Cl)cc1Cl)c1cccs1` (stereo not drawn), the IC50 was 282 nM.

On to `COP(=O)(OC)C(OC(=O)COc1ccc(Cl)cc1)c1cccs1` (stereo not drawn), for which the IC50 was 575 nM.

Turning to `COP(=O)(OC)C(OC(=O)COc1c(Cl)cccc1Cl)c1cccs1` (stereo not drawn), the 50% inhibitory concentration (IC50) was 178000 nM.

Regarding `COP(=O)(OC)C(OC(=O)COc1cccc(Cl)c1Cl)c1cccs1` (stereo not drawn), the concentration for half-maximal inhibition (IC50) is 589000 nM.

As to `COP(=O)(OC)C(OC(=O)COc1ccc(Cl)cc1C)c1cccs1` (stereo not drawn), the concentration for half-maximal inhibition (IC50) is 468 nM.

With `COP(=O)(OC)C(OC(=O)COc1ccc(Cl)c(C)c1)c1cccs1` (stereo not drawn), the IC50 is 2340 nM.

As for `COP(=O)(OC)C(OC(=O)COc1cc(C)ccc1Cl)c1cccs1` (stereo not drawn), the half-maximal inhibitory concentration (IC50) is 51300 nM.

With `COP(=O)(OC)C(OC(=O)COc1cccc(F)c1)c1ccccc1` (stereo not drawn), the IC50 was 112000 nM.

With `COP(=O)(OC)C(OC(=O)COc1ccc(F)cc1)c1ccccc1` (stereo not drawn), the IC50 is 1510 nM.

As to `COP(=O)(OC)C(OC(=O)COc1ccc(Cl)cc1)c1ccccc1` (stereo not drawn), the half-maximal inhibitory concentration (IC50) was 427 nM.

Regarding `COP(=O)(OC)C(OC(=O)COc1c(Cl)cccc1Cl)c1ccccc1` (stereo not drawn), the IC50 was 85100 nM.

`COP(=O)(OC)C(OC(=O)COc1cccc(Cl)c1Cl)c1ccccc1` (stereo not drawn): the IC50 was 229000 nM.

Turning to `COP(=O)(OC)C(OC(=O)COc1ccc(Cl)cc1C)c1ccccc1` (stereo not drawn), the IC50 was 355 nM.

In the case of `COP(=O)(OC)C(OC(=O)COc1ccc(Cl)c(C)c1)c1ccccc1` (stereo not drawn), the IC50 is 2570 nM.

With `COP(=O)(OC)C(OC(=O)COc1cc(C)ccc1Cl)c1ccccc1` (stereo not drawn), the concentration for half-maximal inhibition (IC50) is 72400 nM.

For the molecule `COP(=O)(OC)C(OC(=O)COc1cccc(C(F)(F)F)c1)c1ccccc1Cl` (stereo not drawn), the IC50 is 7940 nM.

As for `COP(=O)(OC)C(OC(=O)COc1cccc(C(F)(F)F)c1)c1ccc(Cl)cc1` (stereo not drawn), the IC50 is 6920 nM.

For `COP(=O)(OC)C(OC(=O)COc1cccc(F)c1)c1ccco1` (stereo not drawn), the IC50 was 67600 nM.

As for `COP(=O)(OC)C(OC(=O)COc1ccc(F)cc1)c1ccco1` (stereo not drawn), the IC50 is 1820 nM.

Regarding `COP(=O)(OC)C(OC(=O)COc1ccc(Cl)cc1)c1ccco1` (stereo not drawn), the IC50 was 646 nM.

As for `COP(=O)(OC)C(OC(=O)COc1ccc(Cl)cc1Cl)c1ccco1` (stereo not drawn), the concentration for half-maximal inhibition (IC50) was 339 nM.

For the molecule `COP(=O)(OC)C(OC(=O)COc1c(Cl)cccc1Cl)c1ccco1` (stereo not drawn), the IC50 was 324000 nM.

For the molecule `COP(=O)(OC)C(OC(=O)COc1cccc(Cl)c1Cl)c1ccco1` (stereo not drawn), the IC50 is 447000 nM.

Turning to `COP(=O)(OC)C(OC(=O)COc1ccc(Cl)cc1C)c1ccco1` (stereo not drawn), the 50% inhibitory concentration (IC50) was 3800 nM.

As for `COP(=O)(OC)C(OC(=O)COc1ccc(Cl)c(C)c1)c1ccco1` (stereo not drawn), the IC50 is 3630 nM.

`COP(=O)(OC)C(OC(=O)COc1cc(C)ccc1Cl)c1ccco1` (stereo not drawn): the concentration for half-maximal inhibition (IC50) was 87100 nM.

Usually IC50 stands for the midpoint of a concentration-inhibition curve.
